# High-throughput results: PubChem, The Scripps Research Institute Molecular Screening Center
# An excerpt weighted towards active compounds, which were near 2.2% of everything screened.
# NR2E3 ag-1: NR2E3 agonists in two-hybrid cells, primary screen, cell-based, luminescence, CHO-S, Gal4-NCOR/VP16-NR2E3; Photoreceptor-specific nuclear receptor (Homo sapiens), Q9Y5X4; luciferase; inhibition of corepressor binding, % at 3.98 µM; 360,000 compounds, 0.35% hits;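 active = inhibition above the mean of all tested compounds plus 3 SD, cut at about 70% in these data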;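 also: 0% = DMSO with NR2E3 transfected cells and 100% = cells lacking NR2E3 construct; higher means lower luciferase signal from less NR2E3 corepressor binding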
# Target sequence (Q9Y5X4 whole entry, looked up, the tested form may be a part): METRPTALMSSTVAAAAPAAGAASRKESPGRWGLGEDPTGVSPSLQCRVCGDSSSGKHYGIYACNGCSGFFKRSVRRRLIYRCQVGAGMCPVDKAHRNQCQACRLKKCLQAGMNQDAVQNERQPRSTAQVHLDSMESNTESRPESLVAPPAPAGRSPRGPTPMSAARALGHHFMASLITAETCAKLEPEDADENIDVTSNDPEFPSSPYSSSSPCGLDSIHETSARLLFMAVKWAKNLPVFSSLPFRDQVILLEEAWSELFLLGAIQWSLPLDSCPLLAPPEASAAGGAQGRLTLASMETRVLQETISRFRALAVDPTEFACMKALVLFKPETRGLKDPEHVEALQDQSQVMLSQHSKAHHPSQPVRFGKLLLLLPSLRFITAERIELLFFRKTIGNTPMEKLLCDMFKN
# COUP-TFII inh: NR2F2 transcriptional activity inhibitors, primary screen, cell-based, luciferase reporter, HEK293T, luminescence | COUP transcription factor 2 (Homo sapiens), P24468 | inhibition, % at 8.6 µM | 370,000 compounds, 0.7% hits | HEK293T NGFI-A luciferase reporter | AID 686940, 2013;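 active = inhibition above a per-plate cutoff, mean inhibition of test wells between control levels plus 3 SD, cut at about 38% in these data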;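 also: cells cotransfected with COUP-TFII expression vector driving the NGFI-A reporter; 0% = median of COUP-TF2 test wells and 100% = reporter-only cells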
# GalR3 antagonist: GalR3 antagonists in HEK293 cells, primary screen, cell-based, fluorescence readout; Galanin receptor type 3 (Homo sapiens), O60755; HEK293 GalR3-CNG cAMP membrane potential fluorescence; galR3 body fused to GalR1 C-terminus; inhibition, % at 3 µM; 360,000 compounds, 0.44% hits; AID 651719, 2012;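 active = inhibition above the screen-wide average plus 3 SD, cut at about 13% in these data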;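 also: forskolin and galanin both at EC90 stimulate the cells; cAMP rise reported by CNG channel membrane potential dye signal; 0% = forskolin plus galanin with DMSO and 100% = forskolin alone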
# Target sequence (O60755 1-299 limits assumed): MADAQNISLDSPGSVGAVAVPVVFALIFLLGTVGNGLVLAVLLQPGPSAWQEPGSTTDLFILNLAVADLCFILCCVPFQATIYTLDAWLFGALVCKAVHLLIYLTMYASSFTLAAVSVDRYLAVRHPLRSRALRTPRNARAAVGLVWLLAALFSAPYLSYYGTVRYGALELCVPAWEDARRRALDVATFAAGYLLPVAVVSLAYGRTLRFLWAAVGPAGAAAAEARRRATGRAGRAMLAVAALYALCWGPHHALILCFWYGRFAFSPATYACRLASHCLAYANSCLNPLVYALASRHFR
# SMARCA2 act: SMARCA2 (BRM) function activators, primary screen, cell-based, luminescence, high throughput; MG213 cells, MMTV-luciferase reporter, dexamethasone, overnight; activation, % at 9.1 µM; 370,000 compounds, 1% hits; in the data active = activation above about 7.8%;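 also: 0% = vehicle wells and 100% = reference activator wells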
# NR2E3 ag-2: inhibitors of NR2E3-RetCOR corepressor binding, primary screen, NR2E3 agonist project, biochemical, TR-FRET, GST-NR2E3, biotin-RetCOR. 1536-well. inhibition of corepressor binding, % at 4.78 µM. 320,000 compounds, 0.12% hits. AID 2300, 2010;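 active = percent inhibition above the cutoff of mean plus 3 SD of all tested compounds, set per screening campaign, cut at about 20% in these data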;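 also: 0% = DMSO wells and 100% = biotin wells as full block of FRET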
#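 Format: 1536-well format; test system: GST-NR2E3 and biotin-RetCOR proteins; read-out basis: percent inhibition of TR-FRET ratio; timing: 5 h incubation at 4 °C; detection: time-resolved FRET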
# NR2E3 ag confirm: NR2E3 agonist confirmation in cells, cell-based, luminescence, CHO-S two-hybrid; shares compounds with NR2E3 ag-1; CHO-S mammalian two-hybrid NR2E3-NCOR, luciferase luminescence; AID 624378, 2012; inhibition, % at 3.98 µM; 2,300 compounds, 51% hits;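 active = average inhibition above a cutoff equal to the mean inhibition of all tested compounds plus one SD, cut at about 70% in these data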;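 also: 0% = DMSO in NR2E3 cells and 100% = DMSO in cells lacking NR2E3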
# VP16 counter: GAL4-VP16 reporter modulators, confirmation, counter-screen for NR2E3 agonist project, cell-based, luminescence, CHO-S, high throughput | 2,300 compounds, 29% hits | inhibition, % at 3.98 µM | CHO-S GAL4-VP16 luciferase reporter | shares compounds with NR2E3 ag-1;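 active = mean inhibition above a cutoff equal to the average over all tested compounds plus one standard deviation, cut at about 70% in these data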;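 also: luciferase from a UAS reporter driven by GAL4-VP16 transactivation; 0% = DMSO with VP16-transfected cells and 100% = DMSO with cells lacking VP16; higher means less reporter light so more repression of VP16 activity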
# GalR3 antag conf: GalR3 antagonist hit confirmation, cell-based, fluorescence, triplicate | shares compounds with GalR3 antagonist | HEK293 GalR3 CNG cAMP biosensor, membrane potential fluorescence; galR3 fused to GalR1 carboxy tail; challenged with forskolin and galanin at EC90 | inhibition, % at 3 µM | 1,600 compounds, 59% hits | AID 652245, 2013;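 active = inhibition above the primary screen's cutoff, the mean inhibition of all screened compounds plus 3 SD, cut at about 13% in these data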;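 also: 0% = forskolin plus galanin and 100% = forskolin alone with DMSO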
# HEK-CNG parental: nonspecific cAMP agonists in parental HEK-CNG cells, counter-screen for GalR3 antagonist project, cell-based, fluorescence, high throughput | AID 652268, 2013 | 1,600 compounds, 10% hits | activation, % at 3 µM | HEK293-CNG parental cells, cAMP membrane potential fluorescence; normalised: DMSO wells 0%, forskolin wells 100% | shares compounds with GalR3 antagonist; in the data active = activation above about 1.3%
# Gal4-VP16 ctr: Gal4-VP16 luciferase reporter inhibitors, counter-screen for COUP-TFII antagonist project, cell-based, luminescence, HEK293; shares compounds with COUP-TFII inh; inhibition, % at 8.5 µM; 2,500 compounds, 25% hits; in the data active = inhibition above about 13%
# NR2F2 inh conf: NR2F2 transcriptional activity inhibitors, confirmation, cell-based, luciferase reporter, HEK293, triplicate | 2,500 compounds, 45% hits | shares compounds with COUP-TFII inh | inhibition, % at 8.5 µM | AID 687008, 2013 | HEK293 NGFI-A luciferase reporter, luminescence;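 active = mean inhibition over three repeats above a set limit taken from the earlier primary screen, cut at about 38% in these data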;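 also: 100% = cells given the luciferase reporter alone without the COUP-TF2 vector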
# The depositor's hits bear a star; x = not tested or not shown.
SMILES,NR2E3 ag-1,COUP-TFII inh,GalR3 antagonist,SMARCA2 act,NR2E3 ag-2,NR2E3 ag confirm,VP16 counter,Gal4-VP16 ctr,NR2F2 inh conf,others
COC(=O)c1ccc(COc2cccc3c2OC(C)(C)C3)cc1,-18.6,-7.4,-3.0,-2.0,-0.7,x,x,x,x,
CCc1ccc(OCC(=O)NC(=S)Nc2ccc(C(C)=O)cc2)c(Br)c1,-6.3,-13.5,-5.5,-0.1,-3.1,x,x,x,x,
CC1CCCN(c2ncnc3c2cnn3-c2ccc(Cl)cc2)C1 (centres undefined),91.9*,100.3*,1.8,-6.6,1.1,82.8*,69.3,89.7*,105.1*,
COc1ccc(CN(C)C(=O)c2cccc(S(=O)(=O)N3CCN(c4ccccc4)CC3)c2)c(OC)c1OC,54.5,41.1*,-6.5,-6.7,5.1,83.2*,64.3,8.0,37.2,
CN(CCOC(=O)CSc1ccccc1)C1CN(Cc2cn(Cc3ccccc3F)nn2)S(=O)(=O)C1 (centres undefined),x,19.9,x,-0.5,x,x,x,x,x,
C#Cc1cccc(OC[C@@H](O)CN2CCC(C(O)(c3ccccc3)c3ccccc3)CC2)c1,x,-8.5,x,-5.4,x,x,x,x,x,
CCC(C(=O)NCCC(C)C)n1ccc2cc(S(=O)(=O)N3CCCCC3)ccc21 (centres undefined),59.5,x,x,x,-0.6,49.1,46.8,x,x,
Cn1nc(CC(=O)Nc2ccc3c(c2)OCCO3)c2ccccc2c1=O,97.8*,68.2*,100.0*,-0.9,0.6,91.5*,72.7*,-2.2,53.2*,GalR3 antag conf=105.7*;HEK-CNG parental=-0.5
Cc1cc(N2CCN(c3nc4ccccc4s3)CC2)n2ncnc2n1,73.1*,67.7*,23.9*,-6.5,0.8,94.1*,76.5*,-6.8,71.3*,GalR3 antag conf=37.0*;HEK-CNG parental=-0.1
COc1ccc(CC2C(=O)NC(C)C(=O)N(C)C3Cc4ccc(cc4)Oc4cc(ccc4O)CC(C(=O)NC(C)C(=O)NC(C)C(=O)N2C)N(C)C3=O)cc1 (centres undefined),103.2*,87.8*,1.0,-10.0,x,99.1*,96.4*,19.5*,81.8*,
Cc1ccc(OCc2nnc(SCc3nc4ccccc4[nH]3)n2Cc2ccco2)cc1,49.0,41.6*,-3.1,-1.6,-4.5,65.9,65.0,-2.6,16.7,
COc1ccc(-n2cc(COC(=O)NCCc3ccccc3)nn2)cc1,x,-16.2,x,-1.8,x,x,x,x,x,
COc1ccc(CNC2CCC23CCC(c2ccccc2)CC3)cc1OC (centres undefined),x,-3.8,x,x,x,x,x,x,x,
Cc1onc(-c2ccccc2)c1C(=O)NC(=S)NNC(=O)c1ccc(O)cc1,32.6,-2.0,x,-3.7,-1.0,x,x,x,x,GalR3 antag conf=2.4;HEK-CNG parental=0.2
O=C(CSc1nnc(-c2ccccc2)n1-c1ccccc1)Nc1ccc(Oc2ccccc2)cc1,x,0.3,x,1.7,x,x,x,x,x,
Cc1nn(C)cc1C(C)NC(=O)c1cc(COc2cccc3cnccc23)on1 (centres undefined),69.2,38.1*,-4.0,-1.5,-1.2,-7.6,32.3,1.3,11.6,
Cc1ccc2c(CN(C)Cc3ccc(OC(F)F)cc3)cc(=O)oc2c1C,55.9,18.0,-10.5,-4.3,-0.4,43.3,54.4,x,x,
c1ccc(CCNc2ccnc3cc4ccccc4cc23)cc1,92.6*,65.3*,18.8*,-7.3,x,97.5*,82.0*,15.1*,58.5*,GalR3 antag conf=-6.9;HEK-CNG parental=3.3*
O=C(Nc1cc(S(=O)(=O)N2CCCCC2)ccc1Cl)c1ccccc1NS(=O)(=O)c1ccc(F)cc1,95.9*,47.4*,-4.0,-8.8,-0.1,99.1*,85.3*,-0.2,22.0,
Oc1ccc(/C=C/c2ccc3cccc(O)c3n2)cc1Br,-72.6,-20.9,-6.1,3.3,-2.8,x,x,x,x,
CCCc1cc(=O)n2nc(N3CCC(C(=O)N4CCN(c5ccc(OC)cc5)CC4)CC3)sc2n1,68.9,56.1*,14.3*,-5.3,0.3,74.7*,55.1,11.5,64.4*,GalR3 antag conf=104.2*;HEK-CNG parental=-0.3
Cn1c2ccccc2c2cnn(CC(=O)O)c(=O)c21,11.1,-14.0,x,-0.4,1.1,x,x,x,x,GalR3 antag conf=0.6;HEK-CNG parental=0.9
COc1ccc(/C=N\NC(=O)CNC(=O)C(c2ccccc2)c2ccccc2)cc1[N+](=O)[O-],25.8,2.2,-1.6,1.0,1.0,x,x,x,x,
C=C(C(=O)c1ccccc1)C(C)C(=C)C(=O)c1ccccc1,69.5,57.6*,-0.7,-4.3,3.0,79.0*,27.1,47.1*,86.8*,
Nc1nc(F)nc2c1ncn2[C@@H]1O[C@H](CO)[C@@H](O)[C@H]1O,103.3*,81.8*,-8.2,-12.0,3.2,99.9*,99.0*,54.7*,65.4*,
COc1ccc(C2=NN(C(=O)CN3CCCCC3)C(c3ccc(C)cc3)C2)cc1 (centres undefined),-19.7,-10.0,-7.8,-2.4,-2.2,x,x,x,x,
C[C@@H]1C[C@H]2[C@@H](C)C(=O)N3[C@H](c4ccccc4)[C@H](C)C[C@H]3[C@@H](C)C(=O)N2[C@@H]1c1ccccc1,x,3.9,x,-1.4,x,x,x,x,x,
CN(CCOc1ccc(Cl)cc1)C(=O)c1cccc(S(=O)(=O)N2CCN(Cc3ccccc3)CC2)c1,83.6*,66.8*,31.2*,-5.2,x,92.1*,73.9*,14.9*,57.7*,GalR3 antag conf=83.9*;HEK-CNG parental=0.9
